Experimental data collected from several papers.
Lines come from different studies, so protocols differ.
Observed: cell growth or viability

Structure (SMILES) | cell line | assay | conditions | IC50
C[C@H]1O[C@@H](O[C@H]2[C@@H](O)C[C@H](O[C@H]3[C@@H](O)C[C@H](O[C@H]4CC[C@@]5(C)[C@H](CC[C@@H]6[C@@H]5C[C@@H](O)[C@]5(C)[C@@H](C7=CC(=O)OC7)CC[C@]65O)C4)O[C@@H]3C)O[C@@H]2C)C[C@H](O)[C@@H]1O | ReNcell VM | imaging | 24 h | ~2020 nM
Cc1cc(N(CCO)CCO)ccc1C=O | ACHN | – | – | > 10 µg/mL
CCOP(=S)(OCC)Oc1nc(Cl)c(Cl)cc1Cl | ReNcell VM | – | 24 h | ~9900 nM
O=C(O)CCCc1ccc(N(CCCl)CCCl)cc1 | IOSE-144 | CCK-8 | 48 h | 16500 nM
CC(=O)c1cccc(NC(=O)C(=O)[C@H](CC(C)C)NC(=O)[C@H](Cc2ccccc2)NC(=O)[C@H](CC(C)C)NC(=O)OCc2ccccc2)c1 | RPMI-8226 | MTS | 72 h | 163 nM
C=C(C)[C@H]1Cc2c(ccc3c2O[C@@H]2COc4cc(OC)c(OC)cc4[C@@H]2C3=O)O1 | ReNcell VM | – | 24 h | 270 nM
COc1cc(NC(=O)C(=O)[C@H](CC(C)C)NC(=O)[C@H](CC(C)C)NC(=O)[C@H](CC(C)C)NC(=O)c2ccc(-c3ccc(C(C)=O)cc3)o2)cc(OC)c1 | RPMI-8226 | MTS | 72 h | 36.1 nM
COc1ccc2[nH]cc(CCNc3nccc(Nc4cccc5c4ccn5C)n3)c2c1 | RPMI-8226 | fluorescence | 72 h | 12 nM
Cc1cc(N(CCO)CCO)ccc1C(=O)O | ACHN | – | – | > 10 µg/mL
CC(C)C[C@H](NC(=O)OCc1ccccc1)C(=O)N[C@@H](Cc1c[nH]c2ccccc12)C(=O)N[C@@H](CC(C)C)C(=O)C(=O)Nc1cccc(S(C)(=O)=O)c1 | RPMI-8226 | MTS | 72 h | 33.2 nM
N[C@@H](Cc1ccc(N(CCCl)CCCl)cc1)C(=O)O | IOSE-144 | CCK-8 | 48 h | > 50000 nM
CC(C)C[C@H](NC(=O)OCc1ccccc1)C(=O)N[C@@H](CC(C)C)C(=O)N[C@@H](CC(C)C)C(=O)C(=O)Nc1cccc2cnccc12 | RPMI-8226 | MTS | 72 h | 133 nM
CCCCC/C=C\C/C=C\C/C=C\C/C=C\CCCC(=O)NCCO | ReNcell VM | – | 24 h | ~8000 nM
Cc1cccc(-n2ncc(Cl)c(Cl)c2=O)c1 | NCI-H2444 | resazurin | 96 h | 240 nM
